{
  "source": "ChEMBL document CHEMBL5260843",
  "about": "(J Med Chem, 2019)",
  "key": {"[1]": {"target": "CDK9/cyclin T1 (Homo sapiens) (UniProt O60563+P50750)", "assay": "Inhibition of C-terminal His6 tagged full length recombinant human CDK9/full length human Cyclin T1 expressed in baculovirus infected Sf21 cells using 5-FAM-ACSYSPTSPSYSPTSPSYSPTSPSKK as substrate at 10 uM incubated for 60 mins in presence of ATP relative to control", "in_short": "(§1)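 CDK/cyclin complexes were assayed with 3 μM 5-FAM peptide substrate. ATP was 20 μM for CDK1, 30 μM for CDK2, 280 μM for CDK4, 800 μM for CDK6 and 10 μM for CDK9. Buffer was 50 mM HEPES pH 7.5, 0.0015% Brij-35, 10 mM MgCl2 and 2 mM DTT. Reactions ran 60 min at 28 °C and were stopped with EDTA. Caliper conversion values were converted to % inhibition.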"}, "Cullin-4A (Homo sapiens) [2]": {"target": "Cullin-4A (Homo sapiens) (UniProt Q13619)", "sequence (Q13619 whole entry)": "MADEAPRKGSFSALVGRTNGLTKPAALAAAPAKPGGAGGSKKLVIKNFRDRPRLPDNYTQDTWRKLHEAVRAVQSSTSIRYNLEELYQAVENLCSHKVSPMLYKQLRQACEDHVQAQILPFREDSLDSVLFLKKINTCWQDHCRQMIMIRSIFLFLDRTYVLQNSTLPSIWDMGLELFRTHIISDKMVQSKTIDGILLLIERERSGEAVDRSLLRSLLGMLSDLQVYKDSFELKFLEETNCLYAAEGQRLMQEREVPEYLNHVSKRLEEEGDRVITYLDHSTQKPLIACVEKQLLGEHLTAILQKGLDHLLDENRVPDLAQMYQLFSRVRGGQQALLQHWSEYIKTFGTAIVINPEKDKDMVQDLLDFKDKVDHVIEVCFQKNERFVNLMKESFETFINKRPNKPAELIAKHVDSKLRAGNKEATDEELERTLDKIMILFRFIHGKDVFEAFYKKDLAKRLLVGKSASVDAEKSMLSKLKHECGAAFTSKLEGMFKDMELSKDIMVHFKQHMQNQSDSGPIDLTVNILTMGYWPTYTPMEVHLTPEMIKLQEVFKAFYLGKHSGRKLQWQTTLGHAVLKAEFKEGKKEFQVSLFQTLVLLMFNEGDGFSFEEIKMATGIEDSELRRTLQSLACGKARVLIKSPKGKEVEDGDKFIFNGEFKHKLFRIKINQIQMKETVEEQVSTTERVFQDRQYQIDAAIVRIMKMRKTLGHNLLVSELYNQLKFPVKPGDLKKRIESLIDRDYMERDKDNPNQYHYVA", "assay": "Inhibition of cullin4A neddylation in UBC/DCN1 overactivated human MGC-803 cells at 0.3 to 10 uM incubated for 24 hrs by Western blot analysis", "format": "cell-based", "conditions": "dose 0.3-10 µM", "in_short": "(§2)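 Cells in 6-well plates were exposed to compound for 24 h. MGC-803 were grown in DMEM and KYSE70 in RPMI 1640, both with 10% FBS at 37 °C and 5% CO2. Lysates were made in RIPA with protease inhibitors and quantified by BCA. 30 μg protein was run on 8% SDS-PAGE and blotted to nitrocellulose. Primary antibodies were applied overnight at 4 °C, then HRP secondaries, with ECL and film detection. GAPDH was the loading control. Run three times.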"}, "[3]": {"target": "CDK6/cyclin D3 (Homo sapiens) (UniProt P30281+Q00534)", "assay": "Inhibition of full length human CDK6/N-terminal GST fused human cyclinD3 expressed in baculovirus expression system using 5-FAMIPTSPITTTYFFFKKK-COOH as substrate at 10 uM incubated for 60 mins in presence of ATP relative to control", "in_short": "as §1"}, "MGC-803 [4]": {"system": "MGC-803", "assay": "Induction of ROS generation in human MGC-803 cells at 1 uM incubated for 24 hrs by DCFH-DA staining based flow cytometry analysis (reference value: 2.2%)", "format": "functional"}, "[5]": {"target": "Cyclin-dependent kinase 1/cyclin B (Homo sapiens) (UniProt P06493+P14635+Q8WWL7+O95067)", "assay": "Inhibition of C-terminal His6 tagged human full length CDK1/N-terminal GST-tagged human full length Cyclin B expressed in baculovirus infected Sf21 cells using 5-FAM-QSPKKG-CONH2 as substrate at 10 uM incubated for 60 mins in presence of ATP relative to control", "in_short": "as §1"}, "[6]": {"target": "CDK4/Cyclin D3 (Homo sapiens) (UniProt P11802+P30281)", "assay": "Inhibition of full length human CDK4/N-terminal GST fused human cyclinD3 expressed in baculovirus expression system using 5-FAMIPTSPITTTYFFFKKK-COOH as substrate at 10 uM incubated for 60 mins in presence of ATP relative to control", "in_short": "as §1"}, "[7]": {"target": "T1, DCN1-like protein 1/NEDD8-conjugating enzyme Ubc12 (Homo sapiens) (UniProt Q96GG9+P61081)", "T1 sequence (P61081 whole entry, looked up)": "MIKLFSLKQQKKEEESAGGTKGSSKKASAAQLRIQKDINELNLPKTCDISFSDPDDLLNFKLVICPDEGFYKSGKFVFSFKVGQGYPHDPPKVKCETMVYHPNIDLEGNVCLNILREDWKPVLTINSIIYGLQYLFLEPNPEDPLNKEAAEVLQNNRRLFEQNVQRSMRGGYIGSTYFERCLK", "T1 sequence (Q96GG9 whole entry, looked up)": "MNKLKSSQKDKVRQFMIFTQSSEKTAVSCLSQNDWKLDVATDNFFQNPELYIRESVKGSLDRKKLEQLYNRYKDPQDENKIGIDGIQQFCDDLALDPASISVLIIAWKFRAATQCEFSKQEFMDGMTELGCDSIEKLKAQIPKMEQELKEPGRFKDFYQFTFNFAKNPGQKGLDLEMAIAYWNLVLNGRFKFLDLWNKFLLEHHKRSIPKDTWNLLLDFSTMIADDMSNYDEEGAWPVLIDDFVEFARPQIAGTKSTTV", "conditions": "dose 500.0 nM, time 1.0 hrs"}, "MGC-803 [8]": {"system": "MGC-803", "assay": "Induction of ROS generation in human MGC-803 cells at 0.3 uM incubated for 24 hrs by DCFH-DA staining based flow cytometry analysis (reference value: 2.2%)", "format": "functional"}, "MGC-803 [9]": {"system": "MGC-803", "assay": "Induction of p27 accumulation in human MGC-803 cells incubated for 24 hrs by Western blot analysis", "format": "functional, cell-based", "conditions": "dose 1-10 µM", "in_short": "as §2"}, "[10]": {"target": "Tyrosine-protein kinase BTK (Homo sapiens) (UniProt Q06187)", "sequence (Q06187 whole entry, the tested form may be a part)": "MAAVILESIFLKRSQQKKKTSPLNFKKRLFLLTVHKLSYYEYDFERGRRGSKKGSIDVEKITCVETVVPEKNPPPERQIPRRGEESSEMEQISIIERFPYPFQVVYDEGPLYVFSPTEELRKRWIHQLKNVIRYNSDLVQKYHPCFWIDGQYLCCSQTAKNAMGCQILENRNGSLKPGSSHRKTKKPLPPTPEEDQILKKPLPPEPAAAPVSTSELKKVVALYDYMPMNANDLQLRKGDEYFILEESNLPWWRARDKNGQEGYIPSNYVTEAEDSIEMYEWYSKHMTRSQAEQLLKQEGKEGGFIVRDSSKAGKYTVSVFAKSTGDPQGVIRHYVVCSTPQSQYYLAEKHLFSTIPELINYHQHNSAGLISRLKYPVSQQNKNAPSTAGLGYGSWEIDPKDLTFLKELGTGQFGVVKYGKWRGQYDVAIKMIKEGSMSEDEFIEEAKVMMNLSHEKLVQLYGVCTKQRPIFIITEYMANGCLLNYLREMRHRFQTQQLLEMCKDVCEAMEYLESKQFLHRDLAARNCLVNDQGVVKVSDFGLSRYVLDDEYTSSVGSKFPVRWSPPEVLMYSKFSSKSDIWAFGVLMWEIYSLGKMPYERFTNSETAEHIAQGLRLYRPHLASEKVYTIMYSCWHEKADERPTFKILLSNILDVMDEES", "assay": "Inhibition of N-terminal GST-tagged full length human BTK (2 to 659 residues) expressed in Sf21 insect cells using 5-FAM-EAIYAAPFAKKK as substrate at 10 uM incubated for 60 mins relative to control", "in_short": "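Mobility-shift kinase assay with BTK at 5 nM, 3 μM 5-FAM peptide and 90 μM ATP. Buffer was 50 mM HEPES pH 7.5, 0.0015% Brij-35, 10 mM MgCl2 and 2 mM DTT. Reactions ran 60 min at 28 °C and were stopped with EDTA. Substrate conversion was read on Caliper and converted to % inhibition.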"}, "[11]": {"assay": "Metabolic stability in dog liver microsomes assessed as intrinsic clearance", "format": "ADME, Canis lupus familiaris, Microsome", "conditions": "read-out: CLH"}, "MGC-803 [12]": {"system": "MGC-803", "assay": "Inhibition of cullin3 neddylation in UBC/DCN1 overactivated human MGC-803 cells at 3 uM incubated for 24 hrs by Western blot analysis", "format": "cell-based", "in_short": "as §2"}, "[13]": {"assay": "Metabolic stability in dog liver microsomes assessed as half life", "format": "ADME, Canis lupus familiaris, Microsome"}, "KYSE-70 cell line": {"system": "KYSE-70 cell line", "assay": "Inhibition of cullin2 neddylation in human KYSE-70 cells at 0.3 to 10 uM incubated for 24 hrs by Western blot analysis", "format": "cell-based", "conditions": "dose 0.3-10 µM", "in_short": "as §2"}, "[14]": {"target": "CDK2/Cyclin A2 (Homo sapiens) (UniProt P24941+P20248)", "assay": "Inhibition of GST-tagged human CDK2/Cyclin A2 expressed in baculovirus infected Sf9 cells using 5-FAM-QSPKKG-CONH2 as substrate at 10 uM incubated for 60 mins in presence of ATP relative to control", "in_short": "as §1"}, "Cullin-1 (Homo sapiens)": {"target": "Cullin-1 (Homo sapiens) (UniProt Q13616)", "sequence (Q13616 whole entry)": "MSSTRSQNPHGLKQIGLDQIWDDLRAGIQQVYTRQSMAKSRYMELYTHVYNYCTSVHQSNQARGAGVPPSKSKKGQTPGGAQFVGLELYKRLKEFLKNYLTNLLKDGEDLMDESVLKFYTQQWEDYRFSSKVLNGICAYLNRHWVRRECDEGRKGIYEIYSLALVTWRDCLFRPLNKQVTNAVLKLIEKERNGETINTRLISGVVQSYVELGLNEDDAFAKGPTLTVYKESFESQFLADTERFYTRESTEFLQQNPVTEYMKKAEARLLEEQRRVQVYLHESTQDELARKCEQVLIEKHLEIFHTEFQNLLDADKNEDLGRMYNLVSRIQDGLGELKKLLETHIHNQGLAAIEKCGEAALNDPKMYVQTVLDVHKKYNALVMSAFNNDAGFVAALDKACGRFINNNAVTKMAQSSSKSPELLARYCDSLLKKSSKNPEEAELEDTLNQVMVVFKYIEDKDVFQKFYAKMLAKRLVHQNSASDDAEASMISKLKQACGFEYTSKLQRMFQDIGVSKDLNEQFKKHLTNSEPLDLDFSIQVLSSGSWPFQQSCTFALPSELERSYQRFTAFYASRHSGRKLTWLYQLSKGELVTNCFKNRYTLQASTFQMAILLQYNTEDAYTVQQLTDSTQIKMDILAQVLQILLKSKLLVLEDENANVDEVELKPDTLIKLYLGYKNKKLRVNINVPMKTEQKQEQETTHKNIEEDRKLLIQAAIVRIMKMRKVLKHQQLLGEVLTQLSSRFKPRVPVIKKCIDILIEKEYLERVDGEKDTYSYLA", "assay": "Inhibition of cullin1 neddylation in UBC/DCN1 overactivated human MGC-803 cells at 10 uM incubated for 24 hrs by Western blot analysis", "format": "cell-based", "in_short": "as §2"}, "[15]": {"assay": "Metabolic stability in human liver microsomes assessed as half life", "format": "ADME, Microsome"}, "Cullin-4A (Homo sapiens) [16]": {"target": "Cullin-4A (Homo sapiens) (UniProt Q13619)", "assay": "Inhibition of cullin4A neddylation in human KYSE-70 cells at 0.3 to 10 uM incubated for 24 hrs by Western blot analysis", "format": "cell-based", "conditions": "KYSE-70 cell line, dose 0.3-10 µM", "in_short": "as §2"}, "[17]": {"target": "DCN1-like protein 1/NEDD8-conjugating enzyme Ubc12 (Homo sapiens, UniProt Q96GG9)", "sequence (Q96GG9 whole entry, the tested form may be a part)": "as the sequence (Q96GG9 whole entry, looked up) above", "sequence (P61081 whole entry, further chain, the tested form may be a part)": "as the sequence (P61081 whole entry, looked up) above", "assay": "Inhibition of GST-tagged DCN1 PONY domain (unknown origin)/human N-terminal acetylated UBC12 (1 to 12 residues) protein-protein interaction incubated for 1 hr by HTRF analysis", "format": "protein assay"}, "KYSE-70": {"system": "KYSE-70", "assay": "Upregulation of NRF2 protein expression in human KYSE-70 cells incubated for 24 hrs by Western blot analysis", "format": "functional, cell-based", "conditions": "dose 0.3-10 µM", "in_short": "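Cells were grown at 37 °C in 5% CO2 with 10% FBS, MGC-803 in DMEM and KYSE70 in RPMI 1640. They were exposed to the indicated compound concentrations for 24 h, then lysed in RIPA with protease inhibitors and quantified by BCA. 30 μg of protein was run on 8% SDS-PAGE and blotted to nitrocellulose. Primary antibody was applied overnight at 4 °C, with HRP secondary and ECL film detection. GAPDH served as the loading control; the experiment was done three times.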"}, "[18]": {"assay": "Metabolic stability in rat liver microsomes assessed as intrinsic clearance", "format": "ADME, Microsome", "conditions": "read-out: CLH"}, "[19]": {"system": "Epidermal growth factor receptor (Homo sapiens), P00533 [L858R]", "sequence (P00533 whole entry L858R, the tested form may be a part)": "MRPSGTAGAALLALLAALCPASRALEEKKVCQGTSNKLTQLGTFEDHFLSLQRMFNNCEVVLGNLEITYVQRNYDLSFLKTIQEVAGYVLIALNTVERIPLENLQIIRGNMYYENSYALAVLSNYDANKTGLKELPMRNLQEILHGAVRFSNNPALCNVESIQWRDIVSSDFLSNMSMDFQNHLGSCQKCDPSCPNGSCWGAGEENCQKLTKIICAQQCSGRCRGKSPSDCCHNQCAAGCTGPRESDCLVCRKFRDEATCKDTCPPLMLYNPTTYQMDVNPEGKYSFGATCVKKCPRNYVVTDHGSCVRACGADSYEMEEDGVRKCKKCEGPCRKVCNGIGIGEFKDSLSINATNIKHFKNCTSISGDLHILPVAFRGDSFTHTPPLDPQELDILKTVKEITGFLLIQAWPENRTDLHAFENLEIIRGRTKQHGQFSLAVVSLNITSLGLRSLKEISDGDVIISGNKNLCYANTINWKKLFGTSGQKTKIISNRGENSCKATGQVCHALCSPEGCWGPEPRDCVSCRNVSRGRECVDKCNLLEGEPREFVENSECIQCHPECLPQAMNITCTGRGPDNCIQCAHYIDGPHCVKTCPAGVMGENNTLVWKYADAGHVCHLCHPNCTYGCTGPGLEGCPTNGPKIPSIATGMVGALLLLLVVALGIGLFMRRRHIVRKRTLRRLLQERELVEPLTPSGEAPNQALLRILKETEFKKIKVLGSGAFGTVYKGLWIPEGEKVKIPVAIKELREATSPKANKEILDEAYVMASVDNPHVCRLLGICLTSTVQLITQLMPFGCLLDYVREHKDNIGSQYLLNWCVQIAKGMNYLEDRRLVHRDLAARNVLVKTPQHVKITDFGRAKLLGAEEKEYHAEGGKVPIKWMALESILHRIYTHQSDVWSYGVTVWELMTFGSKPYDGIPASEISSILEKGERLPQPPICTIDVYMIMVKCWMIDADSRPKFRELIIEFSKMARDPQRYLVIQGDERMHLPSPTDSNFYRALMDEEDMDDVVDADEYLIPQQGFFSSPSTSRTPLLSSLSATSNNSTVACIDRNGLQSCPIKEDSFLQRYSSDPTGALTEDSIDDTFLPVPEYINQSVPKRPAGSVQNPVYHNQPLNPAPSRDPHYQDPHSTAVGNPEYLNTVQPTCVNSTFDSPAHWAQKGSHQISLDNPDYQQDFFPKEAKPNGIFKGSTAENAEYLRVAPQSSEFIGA", "assay": "Inhibition of human EGFR L858R mutant (669 to 1210 residues) expressed in Sf21 insect cells using 5-FAM-EEPLYWSFPAKKK-CONH2 as substrate at 10 uM incubated for 30 mins relative to control"}, "[20]": {"target": "T1, DCN1-like protein 1/NEDD8-conjugating enzyme Ubc12 (Homo sapiens)", "conditions": "dose 500.0 nM, time 1.0 hrs", "remark": "listed apart in the source"}},
  "note": "Activity calls are given as the source filed them. The calls are words filed in the database; no cut-off is given here.",
  "data": [
    {"compound": "Cc1cc(Sc2nnnn2CCN(C)C)n2nc(SCc3ccc(Cl)cc3)nc2n1.Cl", "values": [
      {"measurement": "inhibition", "setting": "[1]", "value": -8.4, "unit": "%"},
      {"measurement": "inhibition", "setting": "Cullin-4A (Homo sapiens) [2]", "value": "inactive"},
      {"measurement": "inhibition", "setting": "[3]", "value": 21.8, "unit": "%"},
      {"measurement": "Activity", "setting": "MGC-803 [4]", "value": 3.8, "unit": "%"},
      {"measurement": "inhibition", "setting": "[5]", "value": 9.6, "unit": "%"},
      {"measurement": "inhibition", "setting": "[6]", "value": 4.8, "unit": "%"},
      {"measurement": "inhibition", "setting": "[7]", "value": "Active"},
      {"measurement": "Activity", "setting": "MGC-803 [8]", "value": 2.8, "unit": "%"},
      {"measurement": "Activity", "setting": "MGC-803 [9]", "value": "Dose-Dependent Effect"},
      {"measurement": "inhibition", "setting": "[10]", "value": 13.6, "unit": "%"},
      {"measurement": "CLint scaled", "setting": "[11]", "value": 691, "unit": "mL/min/kg"},
      {"measurement": "inhibition", "setting": "MGC-803 [12]", "value": "Active"},
      {"measurement": "half-life", "setting": "[13]", "value": "< 5", "unit": "min"},
      {"measurement": "inhibition", "setting": "KYSE-70 cell line", "value": "inactive"},
      {"measurement": "inhibition", "setting": "[14]", "value": 20.5, "unit": "%"},
      {"measurement": "inhibition", "setting": "Cullin-1 (Homo sapiens)", "value": "Active"},
      {"measurement": "half-life", "setting": "[15]", "value": "< 5", "unit": "min"},
      {"measurement": "inhibition", "setting": "Cullin-4A (Homo sapiens) [16]", "value": "inactive"},
      {"measurement": "IC50", "setting": "[17]", "value": 11, "unit": "nM"},
      {"measurement": "Activity", "setting": "KYSE-70", "value": "Dose-Dependent Effect"},
      {"measurement": "CLint scaled", "setting": "[18]", "value": 497, "unit": "mL/min/kg"},
      {"measurement": "inhibition", "setting": "[19]", "value": -0.6, "unit": "%"},
      {"measurement": "inhibition", "setting": "[20]", "value": "Active"}
    ]}
  ]
}
